# Measurements collected from several papers.
# Each line is one published result; the experiments were not run side by side.
# CHEK2: Serine/threonine-protein kinase Chk2 (CHEK2, Homo sapiens, UniProt O96017)
# CHEK2 I157T: Serine/threonine-protein kinase Chk2 (CHEK2, Homo sapiens, UniProt O96017, I157T)
Structure (SMILES),target,observed,mode,technique,concentration,endpoint,result
Cc1ccc(NC(=O)c2ccc(C)c(C(F)(F)F)c2)cc1C#Cc1nn(C2CCC(O)CC2)c2ncnc(N)c12 (stereo not drawn),CHEK2,cell-free assay,,,10 µM,remaining signal,111%
COc1cc2nccc(Oc3ccc(NC(=O)Nc4ccc(F)cc4F)c(F)c3)c2cc1OC,CHEK2,thermal stability,,DSF,10 µM,ΔTm,5 to 10 °C
Cn1c2c(Cl)c(Cl)ccc2c2cc[nH]c(=O)c21,CHEK2,thermal stability,,DSF,10 µM,ΔTm,0.2 °C
CCN(CC)CCNC(=O)c1c(C)[nH]c(/C=C2\C(=O)Nc3ccc(F)cc32)c1C,CHEK2,cell-free assay,,,0.5 µM,remaining signal,7.13%
CCCOc1ccc([C@H]2[C@H](C(=O)O)[C@@H](c3ccc4c(c3)OCO4)CN2CC(=O)Nc2c(CC)cccc2CC)cc1,CHEK2,cell-free assay,,competition with immobilised ligand,1 µM,remaining binding,88%
Cc1ccc(NC(=O)c2ccc(CN3CCN(C)CC3)cc2)cc1Nc1nc(-c2cccnc2)cs1,CHEK2,cell-free assay,,,0.5 µM,remaining signal,101%
O=C(Nc1cccnn1)N1CC(C/C=C/c2cncc(Oc3ccc(C(F)(F)F)cn3)n2)C1,CHEK2,cell-free assay,,competition with immobilised ligand,1 µM,remaining binding,100%
Nc1ncnc2occ(-c3ccc(NC(=O)Nc4cc(C(F)(F)F)ccc4F)cc3)c12,CHEK2,cell-free assay,inhibitor,,20 µM,remaining signal,13%
N#CCCc1ccc2c(c1)-c1[nH]c3ccc([N+](=O)[O-])cc3c1CC(=O)N2,CHEK2,cell-free assay,,,0.5 µM,remaining signal,12.6%
CCC1(CC)NC(=O)c2c(c3ccc(Cl)c(Cl)c3n2C)C1C#N (stereo not drawn),CHEK2,thermal stability,,DSF,10 µM,ΔTm,-0.2 °C
CO[C@@H](C)c1c(Nc2ccc([C@H](N(C)C(=O)C3CCS(=O)(=O)CC3)C(F)(F)F)cc2)cnc2cc(Cl)nn12,CHEK2,cell-free assay,,competition with immobilised ligand,1 µM,remaining binding,90%
CNC(=O)c1cc(Oc2ccc(NC(=O)Nc3ccc(Cl)c(C(F)(F)F)c3)cc2)ccn1,CHEK2 I157T,enzyme activity,inhibitor,,0.3 µM,inhibition,-9%
CN(C)C1CCN(CC#Cc2nn(C3CCCC3)c3nc(NCc4ccccc4)ncc23)C1 (stereo not drawn),CHEK2,enzyme activity,inhibitor,FRET,0.1 µM,inhibition,6%
CN([C@@H]1CCc2c(CC(=O)O)c3cc(S(C)(=O)=O)ccc3n2C1)S(=O)(=O)c1ccc(F)cc1,CHEK2,cell-free assay,,competition with immobilised ligand,1 µM,remaining binding,100%
N#CC1c2c([nH]c3c(Cl)c(Cl)ccc23)C(=O)NC12CCCCC2 (racemic),CHEK2,thermal stability,,DSF,10 µM,ΔTm,0.1 °C
CN([C@@H]1CCc2c(CC(=O)O)c3ccccc3n2C1)S(=O)(=O)c1ccc(F)cc1,CHEK2,cell-free assay,,competition with immobilised ligand,1 µM,remaining binding,100%
Cc1ccc(Nc2nccc(N(C)c3ccc4c(C)n(C)nc4c3)n2)cc1S(N)(=O)=O,CHEK2,enzyme activity,inhibitor,,0.3 µM,inhibition,-13%
CCCCN(CCCC)C(=O)CN1C[C@H](c2cc(OC)c3c(c2)OCO3)[C@@H](C(=O)O)[C@@H]1CC(C)(C)CCC,CHEK2,cell-free assay,,competition with immobilised ligand,1 µM,remaining binding,100%
Cn1c2c(c3ccccc31)C(C#N)C(C)(C)NC2=O (stereo not drawn),CHEK2,thermal stability,,DSF,10 µM,ΔTm,0.8 °C
C[S+]([O-])c1ccc(-c2nc(-c3ccncc3)c(-c3ccc(F)cc3)[nH]2)cc1 (stereo not drawn),CHEK2,cell-free assay,,,0.5 µM,remaining signal,99.6%
CCCOc1ccc(OC)c(F)c1C(=O)c1ccc(C(=O)N[C@@H]2CNC[C@H]2NC(=O)c2ccc3[nH]ncc3c2)cc1,CHEK2 I157T,enzyme activity,inhibitor,,10 µM,remaining activity,16%
O=C1CCc2cc(Nc3cc(OC4CCOCC4)c([N+](=O)[O-])cc3Cl)ccc2N1,CHEK2,cell-free assay,,competition with immobilised ligand,1 µM,remaining binding,69%
Oc1cccc(-c2nc(N3CCOCC3)c3oc4ncccc4c3n2)c1,CHEK2,cell-free assay,,,0.5 µM,remaining signal,90.4%
Cn1c2c(Cl)c(Cl)ccc2c2cn[nH]c(=O)c21,CHEK2,thermal stability,,DSF,10 µM,ΔTm,-0.4 °C
Cc1cc(NC(=O)c2cccc3cc(-c4cccc5[nH]nc(N)c45)ccc23)ccc1F,CHEK2,enzyme activity,inhibitor,,0.1 µM,activity vs control,102%
CC1(C)NC(=O)c2[nH]c3c(Cl)c(Cl)ccc3c2C1C#N (stereo not drawn),CHEK2,thermal stability,,DSF,10 µM,ΔTm,-0.1 °C
Cc1noc([C@H]2C[C@@H](c3ccc(C(F)(F)F)cc3)CN(C(=O)N3CCS(=O)(=O)C3)C2)n1,CHEK2,cell-free assay,,competition with immobilised ligand,1 µM,remaining binding,100%
